Results on 5 molecules are retold here after paper PMC5788008 (Current drug discovery technologies, 2017).

Data set [1] deals with T1, P. aeruginosa MetRS (Pseudomonas aeruginosa, UniProt Q9HYC7).
T1 sequence (Q9HYC7 1-677): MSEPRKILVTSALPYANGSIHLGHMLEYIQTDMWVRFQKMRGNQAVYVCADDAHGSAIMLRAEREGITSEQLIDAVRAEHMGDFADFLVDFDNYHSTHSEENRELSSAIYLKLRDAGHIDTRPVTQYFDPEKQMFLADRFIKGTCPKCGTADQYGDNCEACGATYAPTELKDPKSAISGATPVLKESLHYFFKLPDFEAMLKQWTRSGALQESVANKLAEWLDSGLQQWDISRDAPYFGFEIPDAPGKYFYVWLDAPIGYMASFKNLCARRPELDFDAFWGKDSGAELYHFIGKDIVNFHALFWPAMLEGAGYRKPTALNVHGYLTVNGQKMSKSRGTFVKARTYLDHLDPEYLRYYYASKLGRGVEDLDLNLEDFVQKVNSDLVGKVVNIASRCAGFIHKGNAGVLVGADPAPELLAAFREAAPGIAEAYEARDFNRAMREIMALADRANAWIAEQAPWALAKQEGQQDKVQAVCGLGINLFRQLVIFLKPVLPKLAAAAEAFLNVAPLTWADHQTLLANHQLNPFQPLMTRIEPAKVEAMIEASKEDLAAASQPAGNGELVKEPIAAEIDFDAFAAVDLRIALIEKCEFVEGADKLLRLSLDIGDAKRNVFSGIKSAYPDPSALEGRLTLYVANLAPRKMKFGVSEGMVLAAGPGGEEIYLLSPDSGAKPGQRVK

The test system of the next data set is E. coli MetRS. Particulars: cited from earlier work.
The target in data set [2] is T1, P. aeruginosa MetRS. Put plainly: tRNA aminoacylation assay in SPA format. In kind it is biochemical.
The next data set relates to E. faecalis (ATCC 29212). Nature of the data set: MIC, broth microdilution. Format: cell-based, Enterococcus faecalis. Background: Dilution methods test growth across graded concentrations, often in twofold steps.
Data set [3] concerns H. influenzae (ATCC 49766). Nature of the data set: MIC, broth microdilution. Format: cell-based, Haemophilus influenzae.
Data set [4] concerns P. aeruginosa (hypersensitive). Nature of the data set: MIC, broth microdilution. In kind it is cell-based, Pseudomonas aeruginosa. To be noted: P. aeruginosa hypersensitive strain (ATCC 35151). The method, boiled down: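 Broth microdilution per CLSI guideline M7-A7, read as MIC in μg/ml. Hypersensitive strain ATCC 35151 was a gift. Compound stocks were 10 mM in DMSO. Three separate sets of assays were run. MIC QC and culture purity were checked with antibiotics specific to each strain, using Etest QC ranges.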

The subject of another data set is S. aureus (ATCC 29213). Nature of the data set: MIC, broth microdilution. Format: cell-based, Staphylococcus aureus.
The test system of a further data set is H. influenzae. Nature of the data set: Time-kill study. In kind it is cell-based, Haemophilus influenzae. Particulars: 4×MIC. The procedure, abridged: (§1)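 Time-kill following CLSI document M26-A. Growth media were Haemophilus Test Broth and Trypticase Soy Broth. Cultures with compound were sampled at 0, 2, 4, 6 and 24 h and plated for CFU counts. Controls had no compound but an equal amount of DMSO.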

The next data set concerns S. aureus. Nature of the data set: Time-kill study. In kind it is cell-based, Staphylococcus aureus. Particulars: 4×MIC. The procedure, abridged:
as §1

Data set [5] deals with human embryonic kidney 293 cells (HEK-293). Put plainly: MTT cytotoxicity assay. Format: cell-based. (In general: Tetrazolium assays rely on reduction of a dye to a coloured formazan, in cell work by metabolically active cells.)
Data set [6] concerns the target T1, P. aeruginosa MetRS. Put plainly: Binding mode. Particulars: for competition with methionine for binding MetRS: 25-300 μM methionine, 2.5 mM ATP; for competition with ATP for binding MetRS: 25-1000 μM ATP, 75 μM methionine. In kind it is biochemical.
Substrate in data set [7]: CSCC[C@H](N)C(=O)O
Nature of the data set: purified protein, by the assay type. To be noted: other: substrate methionine, ATP 2 mM; pH 7.5; 37.0 °C.

Substrate in data set [8]: Nc1ncnc2c1ncn2[C@@H]1O[C@H](COP(=O)(O)OP(=O)(O)OP(=O)(O)O)[C@@H](O)[C@H]1O
Nature of the data set: purified protein, by the assay type. Particulars: other: substrate ATP, methionine 2 mM; pH 7.5; 37.0 °C.

≈ marks a conversion by molar mass, not a printed value. Like-named read-outs stand apart in the source and are kept apart here.

Take `Nc1ncnc2c1ncn2[C@@H]1O[C@H](COP(=O)(O)OP(=O)(O)OP(=O)(O)O)[C@@H](O)[C@H]1O` [ATP, Adenosine triphosphate]: on P. aeruginosa MetRS [1] (substrate ATP), the kcat turned out to be 24.2 s⁻¹. In the data set on E. coli MetRS (E. coli MetRS with ATP), the Km – broadly, the concentration of substrate that gives half-maximal velocity – is 528 µM and the kcat was 74 µM.

Turning to `CC1(C)C=Cc2c(c3c(c4c(=O)c(-c5ccc(O)c(O)c5)coc24)OC(C)(C)CC3)O1` [Isopomiferin, isopomiferin], the IC50 (commonly the point on the concentration scale where inhibition reaches its midpoint) on P. aeruginosa MetRS [2] (aminoacylation, 0.1 μM MetRS, compound 200 to 0.4 μM) is 70 µM. Also, the MIC with E. faecalis (ATCC 29212) was 32 µg/mL (≈ 76.1 µM); in data set [3] it was “Moderate activity”; in data set [4], 16 µg/mL (≈ 38.1 µM); against S. aureus (ATCC 29213) it was 32 µg/mL (≈ 76.1 µM). For the same molecule, the “mode of inhibition (time-kill)” value is “bacteriostatic” in the data set with H. influenzae (0-24 h) and “bactericidal” in the data set with S. aureus (0-24 h). The “decrease of colony forming units compared to the control” value in the data set on H. influenzae (during 24 h) is reported as 2 to 5 log10 CFU. The CFUs in time-kill entry in the data set with S. aureus (first six hours of growth) is “no CFUs were observed”. Further, the “CC50 relative to that of staurosporine” value in data set [5] was 10,000 fold. Also, the “competition with methionine for binding MetRS” value is listed as “not observed to compete” on P. aeruginosa MetRS [6] and “did not compete” on P. aeruginosa MetRS [6] (listed as BM01C11). The “competition with ATP for binding MetRS” value at P. aeruginosa MetRS [6] is recorded as “not observed to compete”; at P. aeruginosa MetRS [6] (listed as BM01C11), “did not compete”. In addition, the form of inhibition entry on P. aeruginosa MetRS [6] (IC50 constant as ATP or methionine increased) is reported as “non-competitive”.

For the molecule `CSCC[C@H](N)C(=O)O` [Methionine], the kcat at P. aeruginosa MetRS [1] (substrate methionine) came out at 37.2 s⁻¹. In the data set on E. coli MetRS (E. coli MetRS with methionine), the Km was 21 µM and the kcat was 74 µM.

Regarding `O=c1cc(-c2cc(O)c(O)c(O)c2)oc2cc(O)cc(O)c12` [hieracin], the IC50 against P. aeruginosa MetRS [2] is 8.3 µM.

B1: P. aeruginosa MetRS (Pseudomonas aeruginosa PAO1) (protein)
chain: T1 sequence (Q9HYC7 1-677)
Consider B1, for which, in data set [7], the Km was 35 µM, the kcat is 37.2 s⁻¹ and the kcat/Km turned out to be 1.1 µM/s. In data set [8], the Km was 515 µM, the kcat was found to be 24.2 s⁻¹ and the kcat/Km worked out at 0.05 µM/s.
